Only a selection was taken, and hits are over-represented in it overall.
INS promoter act: TRM-6 insulin promoter activation; activation, % at 2 µM; hit rate 0.81% among 130,000; TRM-6 cells (human fetal islet line), insulin promoter eGFP reporter, imaging; plate-scaled: unstimulated 0, stimulated control 100;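 active means activation at 2 µM above a set limit, confirmed on inspection of the cell images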;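 further: share of cells whose green reporter signal exceeds an intensity cutoff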
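Assay system: TRM-6 human fetal islet cells, insulin promoter–eGFP reporter; Also added: 0.75 µM tamoxifen as reporter inducer; Schedule: 15 h tamoxifen pre-treatment, 48 h compound treatment at 37 °C; Signal: fixed-cell fluorescence microscopy, eGFP plus Hoechst; Read-out: percent activation from GFP-positive cell fraction; Control set: stimulated and unstimulated wells.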
* marks the source's active call; other numbers are inactive results.

SMILES	INS promoter act
CN(C)/C=C/C(=O)c1cnc(-c2ccccn2)s1	9.1
O=S(=O)(c1ccc2nc(SCc3cccc(Cl)c3)[nH]c2c1)N1CCOCC1	-2.0
CC1CCN(S(=O)(=O)c2ccc3c(c2)N(CC(=O)NCc2cccnc2)C(=O)CS3)CC1	128.6
COc1ccc(NC(=O)CC2C(=O)N(Cc3ccccc3)C(=S)N2CCN2CCOCC2)cc1 (stereo unspecified)	333.3*
CCOC(=O)C(C)On1c(SC(C)C(=O)OCC)nc2ccccc2c1=O (stereo unspecified)	75.7*
CCC(=O)/C=C1/Sc2ccccc2N1CC	328.6
Cc1ccc(NC(=O)CSc2nnc(-c3n[nH]c4ccccc34)n2-c2ccccc2)c(C)c1	9.1
CS(=O)(=O)N(CC(=O)Nc1ccccc1C(=O)N1CCOCC1)c1ccccc1	252.4
Cc1ccc(CC2SC(=O)NC2=O)cc1Cl (stereo unspecified)	8.8
O=C1C(Cl)=C(NCC2CCCO2)C(=O)N1CCc1ccccc1 (stereo unspecified)	608.3*
O=C(CN1C(=O)/C(=C\c2ccc(F)cc2)Oc2ccccc21)NCc1ccco1	3.2
CCOCCCNC(=O)CN(Cc1ccc(Cl)cc1)S(C)(=O)=O	188.9
COCCNC(=O)Cn1c(=O)n(CCCCCC(=O)NCc2ccc3c(c2)OCO3)c(=O)c2sccc21	-72.2
CCc1nnc(NC(=O)CN2CCN(c3ccc(Cl)cc3)CC2)s1	117.1
Cc1cc(C(=O)CSc2nnc(N)s2)c(C)n1CCc1ccc(F)cc1	0.0
O=C(CSc1nnc(Cc2cccs2)n1Cc1ccco1)Nc1cc(Cl)cc(Cl)c1	0.0
COC(=O)C(C(=O)N1CCN(C)CC1)C1CCCCCC1 (stereo unspecified)	431.3*
Cc1ccccc1NC1(C#N)C(=O)Nc2ccccc21 (stereo unspecified)	-9.4
CS(=O)(=O)Nc1ccccc1C(=O)N1CCN(c2ccccc2)CC1	-3.6
O=C(OC1CCCCC1=O)c1ccc(S(=O)(=O)Nc2ccccc2)cc1 (stereo unspecified)	-8.6
CCCn1nc2cc(C(=O)NCCc3cccs3)ccc2c1OCC	9.1
COc1ccccc1/C=C/C(=O)N1CCCC1	2.9
S=c1[nH]nc(COc2ccc(Cl)cc2)n1C1CCCCC1	437.1*
CCCC(=O)Nc1ccc(N2CCN(C(=O)c3ccccc3C)CC2)cc1	443.8*
Cc1ccc(NC(=O)CSc2ncc3ccccn23)cc1C	0.0
SMILES	INS promoter act
CC(=O)Oc1ccc(C(=O)Nc2cc(NC(=O)c3ccc(OC(C)=O)cc3)cc(C(=O)NC(C)(C)C)c2)cc1	2.7
Cc1cc(C)c(N2C(=NC(=O)CCCC(=O)O)SC3CS(=O)(=O)CC32)c(C)c1 (stereo unspecified)	8.3
Cc1cc(C)nc(NS(=O)(=O)c2ccc(NC(=O)c3ccc4c(c3)OCCO4)cc2)n1	5.3
COc1ccc([N+](=O)[O-])cc1NC(=O)COC(=O)C=C(C)C	0.0
CCN(c1ccc(OCC(=O)OCC(=O)Nc2ccc(F)c(F)c2F)cc1)S(=O)(=O)c1ccccc1	2.8
COCC(=O)Nc1nc(-c2ccc(C)cc2)c(C)s1	314.0
Cc1cccc(-c2nc(CN3CCCC(C(=O)NC4CCCCCC4)C3)c(C)o2)c1 (stereo unspecified)	171.4*
O=C(Nc1nnc(-c2ccco2)o1)c1ccc([N+](=O)[O-])s1	-5.3
COC(=O)c1[nH]nc(C(=O)OC(C)(C)C)c1-c1ccccc1	-8.3
Cc1cccnc1NC(=O)COc1ccc2oc3c(c2c1)CCCC3	433.3*
CCC(C)C(NC(=O)OC(C)(C)C)C(=O)NC(C)C(N)=O (stereo unspecified)	6.7
O=S(=O)(Nc1ccc(N2CCCCC2)cc1)c1ccc(F)c(F)c1	-6.5
COc1ccc(NC(=O)COC(=O)c2ccco2)c([N+](=O)[O-])c1	-9.1
CN(C)c1ccc(CNn2cnnc2SCc2ccc(F)cc2)cc1	-6.1
CC(C)=NN/C(N)=N/C(=S)Nc1ccc(C)cc1	-5.1
COC(=O)c1ccc2c(=O)n(-c3ccccc3F)c(=S)[nH]c2c1	-100.0
O=C(CSc1nc2ccccc2s1)NNC(=S)Nc1ccccc1	-3.2
O=S(=O)(NCC1CCCO1)c1cccc(S(=O)(=O)N2CCCC2)c1 (stereo unspecified)	0.0
N/C(=N\OC(=O)CCC1CCCC1)c1ccccn1	-6.7
Cc1cc(Br)c(NC(=O)CCl)c(Br)c1	3.2
COc1ccc(CCNC(=S)N2CCC(Cc3ccccc3)CC2)cc1OC	-5.3
O=S(=O)(Nc1ccncc1Cl)c1ccc2ccccc2c1	-7.1
C/C(CCc1ccc2c(c1)OCO2)=N\N=C1\NC(=O)CC(C(=O)Nc2ccc(Cl)cc2)S1 (stereo unspecified)	-7.1
O=C(NCCO)/C(=C\c1ccc(Br)cc1)NC(=O)c1cccs1	0.0
O=C1N/C(=N\c2ccccn2)SC1Cc1ccc(Cl)cc1 (stereo unspecified)	450.0*

Compound activity: PubChem, Columbia University Molecular Screening Center
